The subject of assay [1] is XCGL-1. As to the kind of experiment: Inhibition of XCGL-1 hemagglutination. Format: cell-based, Xenopus laevis. As to conditions: pig red blood cells; for inhibition of hemagglutination by carbohydrates: 25 nM XCGL-1; for inhibition of agglutination: 50 nM XCGL-1, millimolar concentrations. An outline of the steps: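 Citrated fresh pig red cells, washed in 20 mM HEPES pH 7.5, 150 mM NaCl, 10 mM CaCl2, used as a 2.5% suspension in a Terasaki plate. Two set-ups: carbohydrates at various concentrations with 25 nM lectin; EDTA or galactose at millimolar concentrations with 50 nM lectin. Plates photographed after 1 h.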

Assay [2] concerns His6 XCGL-1 CRD. As to the kind of experiment: Inhibition of His6 XCGL-1 CRD hemagglutination by carbohydrates. The format is cell-based, Xenopus laevis. The note with it: pig red blood cells, 25 nM XCGL-1.
Assay [3] has as its system Refolded XCGL-1 CRD. The assay is described as follows: Inhibition of refolded XCGL-1 CRD hemagglutination by carbohydrates. As to conditions: pig red blood cells; for concentration at which inhibition of hemagglutination was observed: 25 nM XCGL-1; for inhibition of hemagglutination at 25 mM: 25 nM XCGL-1, carbohydrate 25 mM. The format is cell-based, Xenopus laevis.
In assay [4] the test system is XCGL-1. As to the kind of experiment: Competitive elution of XCGL-1 from lactose resin. On the set-up: species or system Xenopus laevis. As to conditions: carbohydrate 6.5 mM in binding buffer, western blot. The method, boiled down:
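Lactose-agarose resin (250 μL) settled in a spin column and washed three times with binding buffer (20 mM HEPES pH 7.5, 150 mM NaCl, 10 mM CaCl2). Protein (250 μL, 0.1 μM) bound for 5 min, then washed three times. Elution with each carbohydrate at 6.5 mM in binding buffer; eluates analysed by western blot.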
In general terms: In western blotting, separated proteins are transferred to a membrane and probed.

The target in assay [5] is His6 XCGL-1 (Xenopus laevis, UniProt Q91719). As to the kind of experiment: Inhibition of His6 XCGL-1 hemagglutination by carbohydrates. The format is cell-based. The note with it: pig red blood cells, 25 nM XCGL-1. An outline of the steps: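 Fresh pig blood collected into sodium citrate tubes. Red cells washed in 20 mM HEPES pH 7.5, 150 mM NaCl, 10 mM CaCl2 and used as a 2.5% suspension. Incubated with 25 nM lectin plus carbohydrate at various concentrations in a Terasaki plate. Agglutination photographed after 1 h. MIC is the minimum carbohydrate concentration inhibiting agglutination.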

The source of these data is paper PMC9434060 (Heliyon, 2022).

Chain of His6 XCGL-1 (Q91719 18-313): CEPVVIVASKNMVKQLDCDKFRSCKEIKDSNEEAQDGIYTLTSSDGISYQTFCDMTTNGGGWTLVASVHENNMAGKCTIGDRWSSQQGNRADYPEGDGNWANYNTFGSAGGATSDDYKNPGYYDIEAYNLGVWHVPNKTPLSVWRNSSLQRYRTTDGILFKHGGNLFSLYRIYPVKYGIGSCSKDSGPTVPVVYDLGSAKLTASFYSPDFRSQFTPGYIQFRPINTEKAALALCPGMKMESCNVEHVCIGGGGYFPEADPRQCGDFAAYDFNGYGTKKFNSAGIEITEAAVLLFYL

As for `CC(=O)N[C@H]1C(O)O[C@H](CO)[C@H](O)[C@@H]1O` (stereo partly drawn) [N-acetylgalactosamine, N-acetyl-D-galactosamine], the “inhibition of hemagglutination by carbohydrates” value (from here on “inhibition … by carbohydrates”) in assay [1] was “could not inhibit hemagglutination”.
Same read-out and setting: the result for `CC(=O)N[C@@H]1[C@@H](O)[C@H](O)[C@@H](CO)O[C@H]1O` [N-acetylglucosamine, N-acetyl-D-glucosamine] reads “could not inhibit hemagglutination”.
As to `OC[C@H]1OC(O)[C@@H](O)[C@@H](O)[C@@H]1O` (stereo partly drawn) [mannose, D-mannose], the “inhibition … by carbohydrates” value in assay [1] is given as “could not inhibit hemagglutination”.
On the same count and under the same terms, the result for `C[C@H](O)[C@@H](O)[C@@H](O)[C@H](O)C=O` [fucose, L-fucose] reads “could not inhibit hemagglutination”.
For `OC[C@H]1O[C@@H](O[C@H]2[C@H](O)[C@@H](O)[C@H](O)O[C@@H]2CO)[C@H](O)[C@@H](O)[C@H]1O` [lactose, β-D-Gal-(1→4)-D-Glc], the figures for the “minimum inhibitory concentration (MIC) of hemagglutination” value (from here on “minimum inhibitory concentration (MIC)”) in assay [2] and in assay [5] were 10 mM and 15 mM, respectively. In assay [3], the “concentration at which inhibition of hemagglutination was observed” value is on record as greater than 20 mM. For the same molecule, the “competitive elution of XCGL-1 bound to lactose resin” value (from here on “competitive elution of XCGL-1 bound”) in assay [4] is on record as “able to elute XCGL-1 competitively”.
Turning to `O=C(O)CN(CCN(CC(=O)O)CC(=O)O)CC(=O)O` [EDTA], the inhibition of agglutination entry in assay [1] is reported as “inhibited”.
`OC[C@H]1O[C@H](OCC2O[C@@H](O)[C@H](O)[C@@H](O)[C@@H]2O)[C@H](O)[C@@H](O)[C@H]1O` (stereo partly drawn) [melibiose, α-D-Gal-(1→6)-D-Glc]: the “minimum inhibitory concentration (MIC)” value in assay [2] came out at 10 mM; in assay [5], 15 mM. In addition, the “concentration at which inhibition of hemagglutination was observed” value in assay [3] is greater than 20 mM. Besides, in assay [4], the “competitive elution of XCGL-1 bound” value is “able to elute XCGL-1 competitively”.
Regarding `CC(=O)N[C@H]1C(O)O[C@H](CO)[C@H](O)[C@@H]1O[C@H]1O[C@H](CO)[C@H](O)[C@H](O)[C@H]1O` (stereo partly drawn) [α-D-Gal-(1→3)-D-GalNAc], the “minimum inhibitory concentration (MIC)” value came to 2.5 mM in assay [2] and 5 mM in assay [5]. Moreover, in assay [3], the “inhibition of hemagglutination at 25 mM” value is recorded as “no inhibition”. Moreover, in assay [4], the “competitive elution of XCGL-1 bound” value is “able to elute XCGL-1 competitively”.
Consider `OC[C@H]1OC(O)[C@H](O)[C@@H](O)[C@@H]1O` (some centres unmarked) [glucose], for which, in assay [1], the “inhibition … by carbohydrates” value is given as “could not inhibit hemagglutination”.
In the case of `O=C[C@H](O)[C@@H](O)[C@@H](O)[C@H](O)CO` [galactose, D-galactose], the “minimum inhibitory concentration (MIC)” value in assay [2] is on record as 10 mM; in assay [5] it was 15 mM. Further, in assay [3], the “inhibition of hemagglutination at 25 mM” value is listed as “not efficient at inhibiting hemagglutination”. Further, the “competitive elution of XCGL-1 bound” value in assay [4] is “able to elute XCGL-1 competitively”. Besides, the inhibition of agglutination entry in assay [1] is recorded as “inhibited”.
